Laboratory results taken from ChEMBL document CHEMBL4402567, “Structure-Activity Relationship Studies on Diversified Salicylamide Derivatives as Potent Inhibitors of Human Adenovirus Infection” (J Med Chem, 2020).
Activity calls are given as the source filed them. The calls are words filed in the database; no cut-off is given here.

Legend:
Human adenovirus 5 [1] = assay: Antiviral activity against Human adenovirus 5 infected in 293beta5 cells assessed as reduction in inhibition of viral replication at 10 uM preincubated for 60 mins followed by viral infection by GFP reporter gene assay; assay type: functional, organism-based
Human adenovirus 5 [2] = assay: Antiviral activity against Human adenovirus 5 infected in human A549 cells assessed as inhibition of viral entry after 48 hrs by GFP reporter gene based assay; assay type: functional, organism-based; conditions: Human mastadenovirus C, A549, 48 h
Procedure, shortened: (§1)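 Entry assay in A549 epithelial cells infected with HAdV5-GFP at high MOI, with compound present throughout and 48 h incubation. GFP expression is the read-out.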

Human adenovirus 5 [3] = assay: Antiviral activity against Human adenovirus 5 infected in 293beta5 cells assessed as inhibition of viral replication at 10 uM after 20 mins post infection by GFP reporter gene assay relative to control; assay type: functional; conditions: Human mastadenovirus C, 293beta5, 20 min
[4] = Cytotoxicity against human A549 cells assessed as reduction in cell viability after 48 hrs by alamar blue assay; assay type: cell-based
Human adenovirus 5 [5] = assay: Antiviral activity against Human adenovirus 5 infected in human A549 cells asssessed as inhibition of viral entry by measuring nuclear-associated viral genome level at 20 uM after 45 mins by RT-PCR analysis (reference value: 100.24 +/- 2.77%); assay type: functional; set-up: scale not given: the % may be the effect or the level left
Procedure, shortened: (§2)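 Nuclear HAdV genome levels in treated cells were quantified at 45 min post-infection and compared with DMSO-treated cells. […] Bars are means ± SD of triplicate samples.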

Human adenovirus 5 [6] = assay: Antiviral activity against Human adenovirus 5 infected in human A549 cells assessed as inhibition of viral DNA replication by measuring number of viral DNA copies at 20 uM after 24 hrs by RT-qPCR analysis (reference value: 100 +/- 1.55%); assay type: functional; set-up: scale not given: the % may be the effect or the level left
Human adenovirus 5 [7] = assay: Antiviral activity against Human adenovirus 5 infected in 293beta5 cells assessed as inhibition of plaque formation incubated for 7 days by GFP reporter gene assay; assay type: functional, organism-based; conditions: Human mastadenovirus C, 293beta5, 168 h
Procedure, shortened: (§3)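 HAdV5-GFP plaque assay in 293β5 cells at low MOI. Inhibition is expressed as percent of the infected control, with single-dose screening at 10 μM. Compounds giving >90% inhibition went on to IC50 determination. Values are means ± SD of triplicate samples from three independent experiments.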

[8] = Selectivity index, ratio of CC50 for cytotoxicity against human A549 cells to IC50 for antiviral activity against Human adenovirus 5 infected in 293beta5 cells assessed as inhibition of plaque formation after 7 days; assay type: toxicity, cell-based; conditions: read-out: Ratio CC50/IC50
Human adenovirus 5 [9] = assay: Antiviral activity against Human adenovirus 5 infected in human A549 cells assessed as fold reduction in virus yield at 20 uM after 48 hrs endpoint dilution method relative to control; assay type: functional
Human adenovirus 5 [10] = assay: Antiviral activity against Human adenovirus 5 infected in 293beta5 cells assessed as inhibition of plaque formation at 10 uM incubated for 7 days by GFP reporter gene assay relative to control; assay type: functional; conditions: Human mastadenovirus C, 293beta5, 168 h; procedure, shortened: as §3
Human adenovirus 5 [11] = assay: Antiviral activity against Human adenovirus 5 infected in human A549 cells assessed as inhibition of viral entry at 50 uM after 48 hrs by GFP reporter gene based assay relative to control; assay type: functional; conditions: Human mastadenovirus C, A549, 48 h; procedure, shortened: as §1
Human adenovirus 5 [12] = assay: Antiviral activity against Human adenovirus 5 infected in human A549 cells asssessed as inhibition of viral entry by measuring nuclear-associated viral genome level at 10 uM after 45 mins by RT-PCR analysis (reference value: 100.24 +/- 2.77%); assay type: functional; set-up: scale not given: the % may be the effect or the level left; procedure, shortened: as §2
Human adenovirus 5 [13] = assay: Antiviral activity against Human adenovirus 5 infected in human A549 cells assessed as inhibition of viral DNA replication by measuring number of viral DNA copies at 10 uM after 24 hrs by RT-qPCR analysis (reference value: 100 +/- 1.55%); assay type: functional; set-up: scale not given: the % may be the effect or the level left
Human adenovirus 5 [14] = assay: Antiviral activity against Human adenovirus 5 infected in human A549 cells assessed as fold reduction in virus yield at 10 uM after 48 hrs endpoint dilution method relative to control; assay type: functional
Human adenovirus 5 [15] = assay: Antiviral activity against Human adenovirus 5 infected in 293beta5 cells assessed as inhibition of viral infection at 10 uM measured after 5 to 10 mins post infection by GFP reporter gene assay relative to control; assay type: functional; set-up: scale not given: the % may be the effect or the level left
Human adenovirus 5 [16] = assay: Antiviral activity against Human adenovirus 5 infected in human A549 cells assessed as fold reduction in virus yield at 50 uM after 48 hrs endpoint dilution method relative to control; assay type: functional
Human adenovirus 5 [17] = assay: Antiviral activity against Human adenovirus 5 infected in human A549 cells asssessed as inhibition of viral entry by measuring nuclear-associated viral genome level at 50 uM after 45 mins by RT-PCR analysis (reference value: 100.24 +/- 2.77%); assay type: functional; set-up: scale not given: the % may be the effect or the level left; procedure, shortened: as §2
Human adenovirus 5 [18] = assay: Antiviral activity against Human adenovirus 5 infected in 293beta5 cells assessed as inhibition of viral infection at 10 uM preincubated for 60 mins followed by viral infection by GFP reporter gene assay relative to control; assay type: functional; conditions: Human mastadenovirus C
Human adenovirus 5 [19] = assay: Antiviral activity against Human adenovirus 5 infected in 293beta5 cells assessed as inhibition of viral infection at 10 uM measured after 2 hrs post infection by GFP reporter gene assay relative to control; assay type: functional; conditions: Human mastadenovirus C, 293beta5, 2 h
Human adenovirus 5 [20] = assay: Antiviral activity against Human adenovirus 5 infected in human A549 cells assessed as inhibition of viral DNA replication by measuring number of viral DNA copies at 50 uM after 24 hrs by RT-qPCR analysis (reference value: 100 +/- 1.55%); assay type: functional; set-up: scale not given: the % may be the effect or the level left
Human adenovirus 5 [21] = assay: Antiviral activity against Human adenovirus 5 infected in human A549 cells assessed as fold reduction in virus yield at 2 uM after 48 hrs endpoint dilution method relative to control; assay type: functional
Human adenovirus 5 [22] = assay: Antiviral activity against Human adenovirus 5 infected in 293beta5 cells assessed as inhibition of viral infection at 5 uM measured after 20 to 40 mins post infection by GFP reporter gene assay relative to control; assay type: functional; set-up: scale not given: the % may be the effect or the level left
Human adenovirus 5 [23] = assay: Antiviral activity against Human adenovirus 5 infected in human A549 cells assessed as inhibition of viral DNA replication by measuring number of viral DNA copies at 2 uM after 24 hrs by RT-qPCR analysis (reference value: 100 +/- 1.55%); assay type: functional; set-up: scale not given: the % may be the effect or the level left
Human adenovirus 5 [24] = assay: Antiviral activity against Human adenovirus 5 infected in human A549 cells asssessed as inhibition of viral entry by measuring nuclear-associated viral genome level at 2 uM after 45 mins by RT-PCR analysis (reference value: 100.24 +/- 2.77%); assay type: functional; set-up: scale not given: the % may be the effect or the level left; procedure, shortened: as §2

In the case of `O=C(N[C@H](Cc1ccccc1)C(=O)Nc1ccc([N+](=O)[O-])cc1Cl)c1cc(Cl)ccc1O`, the Activity (Human adenovirus 5 [1]) is reported as “Active”, the IC50 (Human adenovirus 5 [2]) is reported as 9700 nM and the inhibition at 10 µM (Human adenovirus 5 [3]) is reported as 50%. For the same compound, the CC50 at 48 h [4] was 77900 nM, the Activity (Human adenovirus 5 [5]) was 32.21% and the Activity (Human adenovirus 5 [6]) was 25.78%. The IC50 (Human adenovirus 5 [7]) was 300 nM, the selectivity ratio at 168 h [8] was 260 and the “fold change (FC)” value (Human adenovirus 5 [9]) was 528. It also gave an inhibition at 10 µM (Human adenovirus 5 [10]) of 100%.

In the case of `O=C(Nc1ccc(C(F)(F)F)cc1Cl)c1cc(Cl)ccc1O`, the IC50 (Human adenovirus 5 [2]) is reported as 1670 nM, the inhibition at 50 µM (Human adenovirus 5 [11]) is reported as 100% and the Activity (Human adenovirus 5 [12]) is reported as 46.53%. The Activity (Human adenovirus 5 [13]) was 27.03%, the IC50 (Human adenovirus 5 [7]) was 80 nM and the “fold change (FC)” value (Human adenovirus 5 [14]) was 175. The Activity (Human adenovirus 5 [15]) was 20% and the inhibition at 10 µM (Human adenovirus 5 [10]) was 100%.

With `CC(C)[C@H](NC(=O)c1cc(Cl)ccc1NS(C)(=O)=O)C(=O)Nc1ccc([N+](=O)[O-])cc1Cl` the “fold change (FC)” value (Human adenovirus 5 [16]) was 1, the Activity (Human adenovirus 5 [17]) was 16.68% and the IC50 (Human adenovirus 5 [2]) was 1380 nM. For the same compound, the inhibition at 10 µM (Human adenovirus 5 [18]) was greater than 50%, the inhibition at 50 µM (Human adenovirus 5 [11]) was 99.1% and the inhibition at 10 µM (Human adenovirus 5 [19]) was greater than 50%. It also gave a CC50 at 48 h [4] of 174000 nM, an Activity (Human adenovirus 5 [20]) of 4.56% and an IC50 (Human adenovirus 5 [7]) of 680 nM. For the same compound, the selectivity ratio at 168 h [8] was 256 and the inhibition at 10 µM (Human adenovirus 5 [10]) was 99.1%.

For `O=C(Nc1ccc([N+](=O)[O-])cc1F)c1cc(Cl)ccc1O`, the IC50 (Human adenovirus 5 [2]) was 1570 nM, the “fold change (FC)” value (Human adenovirus 5 [21]) was 1.8 and the CC50 at 48 h [4] was 10900 nM. It also gave an Activity (Human adenovirus 5 [22]) of 34%, an IC50 (Human adenovirus 5 [7]) of 50 nM and a selectivity ratio at 168 h [8] of 218. It also gave an Activity (Human adenovirus 5 [23]) of 75.85% and an Activity (Human adenovirus 5 [24]) of 57.6%.
